According to ChEMBL document CHEMBL1255475, “Mutant prevention concentrations of four carbapenems against gram-negative rods” (2010):
In brackets after ≈: the same amount, converted by molar mass.

Tests used:
Assay type in all cases: functional
Acinetobacter baumannii [1] = assay: Antibacterial activity against Acinetobacter baumannii A898 assessed as mutant prevention concentration after overnight incubation
Acinetobacter baumannii [2] = assay: Antibacterial activity against Acinetobacter baumannii A885 assessed as mutant prevention concentration after overnight incubation
Acinetobacter baumannii [3] = assay: Antibacterial activity against Acinetobacter baumannii A903 assessed as mutant prevention concentration after overnight incubation
Klebsiella pneumoniae [4] = assay: Antibacterial activity against beta-lactamase-negative Klebsiella pneumoniae E362 assessed as mutant prevention concentration after overnight incubation
Klebsiella pneumoniae [5] = assay: Antibacterial activity against beta-lactamase-negative Klebsiella pneumoniae E418 assessed as mutant prevention concentration after overnight incubation
How it was run: (§1)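 Overnight growth on blood trypticase soy agar (35°C, air) was resuspended in 0.9% saline and counted on drug-free Mueller-Hinton agar. […] Colonies were retested by agar dilution to confirm mutants. MPC was the lowest concentration preventing resistant-mutant growth.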

Klebsiella pneumoniae [6] = assay: Antibacterial activity against beta-lactamase-positive ESBL-positive Klebsiella pneumoniae E476 assessed as mutant prevention concentration after overnight incubation; how it was run: as §1
Klebsiella pneumoniae [7] = assay: Antibacterial activity against beta-lactamase-positive ESBL-positive Klebsiella pneumoniae E475 assessed as mutant prevention concentration after overnight incubation; how it was run: as §1
Klebsiella pneumoniae [8] = assay: Antibacterial activity against beta-lactamase-positive ESBL-negative Klebsiella pneumoniae E479 assessed as mutant prevention concentration after overnight incubation; how it was run: as §1
Klebsiella pneumoniae [9] = assay: Antibacterial activity against beta-lactamase-positive ESBL-negative Klebsiella pneumoniae E473 assessed as mutant prevention concentration after overnight incubation; how it was run: as §1
Klebsiella pneumoniae [10] = assay: Antibacterial activity against beta-lactamase-positive ESBL-negative Klebsiella pneumoniae E481 assessed as mutant prevention concentration after overnight incubation; how it was run: as §1
Klebsiella pneumoniae [11] = assay: Antibacterial activity against beta-lactamase-negative Klebsiella pneumoniae E420 assessed as mutant prevention concentration after overnight incubation; how it was run: as §1
Pseudomonas aeruginosa [12] = assay: Antibacterial activity against Pseudomonas aeruginosa P356 assessed as mutant prevention concentration after overnight incubation
Pseudomonas aeruginosa [13] = assay: Antibacterial activity against Pseudomonas aeruginosa P373 assessed as mutant prevention concentration after overnight incubation
Pseudomonas aeruginosa [14] = assay: Antibacterial activity against Pseudomonas aeruginosa P320 assessed as mutant prevention concentration after overnight incubation
Pseudomonas aeruginosa [15] = assay: Antibacterial activity against Pseudomonas aeruginosa P327 assessed as mutant prevention concentration after overnight incubation
Pseudomonas aeruginosa [16] = assay: Antibacterial activity against Pseudomonas aeruginosa P323 assessed as mutant prevention concentration after overnight incubation
Pseudomonas aeruginosa [17] = assay: Antibacterial activity against Pseudomonas aeruginosa P334 assessed as mutant prevention concentration after overnight incubation
Pseudomonas aeruginosa [18] = assay: Antibacterial activity against Pseudomonas aeruginosa P338 assessed as mutant prevention concentration after overnight incubation
Pseudomonas aeruginosa [19] = assay: Antibacterial activity against Pseudomonas aeruginosa P352 assessed as mutant prevention concentration after overnight incubation
Pseudomonas aeruginosa [20] = assay: Antibacterial activity against Pseudomonas aeruginosa P340 assessed as mutant prevention concentration after overnight incubation
Pseudomonas aeruginosa [21] = assay: Antibacterial activity against Pseudomonas aeruginosa P341 assessed as mutant prevention concentration after overnight incubation
Acinetobacter baumannii [22] = assay: Antibacterial activity against Acinetobacter baumannii A848 assessed as mutant prevention concentration after overnight incubation
Acinetobacter baumannii [23] = assay: Antibacterial activity against Acinetobacter baumannii A911 assessed as mutant prevention concentration after overnight incubation
Acinetobacter baumannii [24] = assay: Antibacterial activity against Acinetobacter baumannii A910 assessed as mutant prevention concentration after overnight incubation
Acinetobacter baumannii [25] = assay: Antibacterial activity against Acinetobacter baumannii A896 assessed as mutant prevention concentration after overnight incubation
Escherichia coli [26] = assay: Antibacterial activity against beta-lactamase-negative Escherichia coli E344 assessed as mutant prevention concentration after overnight incubation
Escherichia coli [27] = assay: Antibacterial activity against beta-lactamase-negative Escherichia coli E350 assessed as mutant prevention concentration after overnight incubation
Escherichia coli [28] = assay: Antibacterial activity against beta-lactamase-positive ESBL-positive Escherichia coli E458 assessed as mutant prevention concentration after overnight incubation; how it was run: as §1
Escherichia coli [29] = assay: Antibacterial activity against beta-lactamase-positive ESBL-negative Escherichia coli E415 assessed as mutant prevention concentration after overnight incubation; how it was run: as §1
Escherichia coli [30] = assay: Antibacterial activity against beta-lactamase-positive ESBL-positive Escherichia coli E465 assessed as mutant prevention concentration after overnight incubation; how it was run: as §1
Klebsiella pneumoniae [31] = assay: Antibacterial activity against beta-lactamase-negative Klebsiella pneumoniae E357 assessed as mutant prevention concentration after overnight incubation
Klebsiella pneumoniae [32] = assay: Antibacterial activity against beta-lactamase-negative Klebsiella pneumoniae E358 assessed as mutant prevention concentration after overnight incubation
Klebsiella pneumoniae [33] = assay: Antibacterial activity against beta-lactamase-negative Klebsiella pneumoniae E361 assessed as mutant prevention concentration after overnight incubation
Escherichia coli [34] = assay: Antibacterial activity against beta-lactamase-negative Escherichia coli E345 incubated up to 7 days by agar dilution method; details: E345, 168 h
Klebsiella pneumoniae [35] = assay: Antibacterial activity against beta-lactamase-positive ESBL-negative Klebsiella pneumoniae E479 incubated up to 7 days by agar dilution method; details: E479, 168 h
How it was run: (§2)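 MPC determination: overnight cultures on blood trypticase soy agar at 35°C in air were resuspended in 0.9% saline, and CFU were counted on drug-free Mueller-Hinton agar. […] Growth was retested by agar dilution to confirm mutants. MPC was the lowest concentration preventing resistant-mutant growth.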

Klebsiella pneumoniae [36] = assay: Antibacterial activity against beta-lactamase-positive ESBL-negative Klebsiella pneumoniae E477 incubated up to 7 days by agar dilution method; details: E477, 168 h
Klebsiella pneumoniae [37] = assay: Antibacterial activity against beta-lactamase-positive ESBL-negative Klebsiella pneumoniae E481 incubated up to 7 days by agar dilution method; details: E481, 168 h
Klebsiella pneumoniae [38] = assay: Antibacterial activity against beta-lactamase-positive ESBL-positive Klebsiella pneumoniae E453 incubated up to 7 days by agar dilution method; details: E453, 168 h
How it was run: (§3)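 MIC by CLSI agar dilution, with quality-control strains in each run. Beta-lactamase status was set by 30 μg cefazolin Kirby-Bauer disk diffusion. ESBL status was set by cefotaxime and ceftazidime disks (30 μg) with and without clavulanic acid (10 μg).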

Klebsiella pneumoniae [39] = assay: Antibacterial activity against beta-lactamase-positive ESBL-negative Klebsiella pneumoniae E507 incubated up to 7 days by agar dilution method; details: E507, 168 h; how it was run: as §2
Escherichia coli [40] = assay: Antibacterial activity against beta-lactamase-negative Escherichia coli E424 […] by agar dilution method
Escherichia coli [41] = assay: Antibacterial activity against beta-lactamase-positive ESBL-positive Escherichia coli E459 incubated up to 7 days by agar dilution method; details: E459, 168 h; how it was run: as §3
Escherichia coli [42] = assay: Antibacterial activity against beta-lactamase-positive ESBL-positive Escherichia coli E465 incubated up to 7 days by agar dilution method; details: E465, 168 h; how it was run: as §3
Escherichia coli [43] = assay: Antibacterial activity against beta-lactamase-positive ESBL-negative Escherichia coli E484 incubated up to 7 days by agar dilution method; details: E484, 168 h
Klebsiella pneumoniae [44] = assay: Antibacterial activity against beta-lactamase-negative Klebsiella pneumoniae E358 incubated up to 7 days by agar dilution method; details: E358, 168 h
Klebsiella pneumoniae [45] = assay: Antibacterial activity against beta-lactamase-negative Klebsiella pneumoniae E419 incubated up to 7 days by agar dilution method; details: E419, 168 h
Klebsiella pneumoniae [46] = assay: Antibacterial activity against beta-lactamase-negative Klebsiella pneumoniae E361 incubated up to 7 days by agar dilution method; details: E361, 168 h

C[C@@H](O)[C@H]1C(=O)N2C(C(=O)O)=C(SCCNC=N)C[C@H]12 [IMIPENEM ANHYDROUS] gave an MPC (Acinetobacter baumannii [1]) of 4 µg/mL, an MPC (Acinetobacter baumannii [2]) of 8 µg/mL and an MPC (Acinetobacter baumannii [3]) of 1 µg/mL. It also gave an MPC (Klebsiella pneumoniae [4]) of 1 µg/mL, an MPC (Klebsiella pneumoniae [5]) of 4 µg/mL and an MPC (Klebsiella pneumoniae [6]) greater than 16 µg/mL. It also gave an MPC (Klebsiella pneumoniae [7]) of 16 µg/mL, an MPC (Klebsiella pneumoniae [8]) of 32 µg/mL and an MPC (Klebsiella pneumoniae [9]) of 16 µg/mL. For the same compound, the MPC (Klebsiella pneumoniae [10]) was 16 µg/mL, the MPC (Klebsiella pneumoniae [11]) was 0.25 µg/mL and the MPC (Pseudomonas aeruginosa [12]) was greater than 32 µg/mL. It also gave an MPC (Pseudomonas aeruginosa [13]) of 32 µg/mL, an MPC (Pseudomonas aeruginosa [14]) of 32 µg/mL and an MPC (Pseudomonas aeruginosa [15]) of 16 µg/mL. The MPC (Pseudomonas aeruginosa [16]) was 64 µg/mL, the MPC (Pseudomonas aeruginosa [17]) was 16 µg/mL and the MPC (Pseudomonas aeruginosa [18]) was 16 µg/mL. The MPC (Pseudomonas aeruginosa [19]) was 32 µg/mL, the MPC (Pseudomonas aeruginosa [20]) was 2 µg/mL and the MPC (Pseudomonas aeruginosa [21]) was 32 µg/mL. It also gave an MPC (Acinetobacter baumannii [22]) of 8 µg/mL, an MPC (Acinetobacter baumannii [23]) of 8 µg/mL and an MPC (Acinetobacter baumannii [24]) of 8 µg/mL. For the same compound, the MPC (Acinetobacter baumannii [25]) was 1 µg/mL, the MPC (Escherichia coli [26]) was 0.5 µg/mL and the MPC (Escherichia coli [27]) was 2 µg/mL. For the same compound, the MPC (Escherichia coli [28]) was 0.5 µg/mL, the MPC (Escherichia coli [29]) was 0.5 µg/mL and the MPC (Escherichia coli [30]) was 0.5 µg/mL. It also gave an MPC (Klebsiella pneumoniae [31]) of 1 µg/mL, an MPC (Klebsiella pneumoniae [32]) of 0.5 µg/mL and an MPC (Klebsiella pneumoniae [33]) of 1 µg/mL.
C[C@@H](O)[C@H]1C(=O)N2C(C(=O)O)=C(S[C@@H]3CN[C@H](C(=O)Nc4cccc(C(=O)O)c4)C3)[C@H](C)[C@H]12 showed an MIC (Escherichia coli [34]) of 0.008 µg/mL (≈ 0.0168 µM), an MIC (Klebsiella pneumoniae [35]) of 8 µg/mL (≈ 16.8 µM) and an MIC (Klebsiella pneumoniae [36]) of 8 µg/mL (≈ 16.8 µM). It also gave an MIC (Klebsiella pneumoniae [37]) of 4 µg/mL (≈ 8.41 µM), an MIC (Klebsiella pneumoniae [38]) of 0.5 µg/mL (≈ 1.05 µM) and an MIC (Klebsiella pneumoniae [39]) of 8 µg/mL (≈ 16.8 µM). It also gave an MIC (Escherichia coli [40]) of 0.016 µg/mL (≈ 0.0336 µM), an MIC (Escherichia coli [41]) of 0.03 µg/mL (≈ 0.0631 µM) and an MIC (Escherichia coli [42]) of 0.25 µg/mL (≈ 0.526 µM). For the same compound, the MIC (Escherichia coli [43]) was 8 µg/mL (≈ 16.8 µM), the MIC (Klebsiella pneumoniae [44]) was 0.008 µg/mL (≈ 0.0168 µM) and the MIC (Klebsiella pneumoniae [45]) was 0.016 µg/mL (≈ 0.0336 µM). It also gave an MIC (Klebsiella pneumoniae [46]) of 0.016 µg/mL (≈ 0.0336 µM), an MPC (Klebsiella pneumoniae [4]) of 0.06 µg/mL and an MPC (Klebsiella pneumoniae [5]) of 0.125 µg/mL. For the same compound, the MPC (Klebsiella pneumoniae [6]) was 32 µg/mL, the MPC (Klebsiella pneumoniae [7]) was 16 µg/mL and the MPC (Klebsiella pneumoniae [8]) was 64 µg/mL. The MPC (Klebsiella pneumoniae [9]) was 32 µg/mL, the MPC (Klebsiella pneumoniae [10]) was 8 µg/mL and the MPC (Klebsiella pneumoniae [11]) was 0.03 µg/mL. It also gave an MPC (Escherichia coli [26]) of 0.03 µg/mL, an MPC (Escherichia coli [27]) of 0.03 µg/mL and an MPC (Escherichia coli [28]) of 0.5 µg/mL. For the same compound, the MPC (Escherichia coli [29]) was 0.5 µg/mL, the MPC (Escherichia coli [30]) was 8 µg/mL and the MPC (Klebsiella pneumoniae [31]) was 0.03 µg/mL. The MPC (Klebsiella pneumoniae [32]) was 0.03 µg/mL and the MPC (Klebsiella pneumoniae [33]) was 0.06 µg/mL.
